Active and inactive are the calls of the source. The calls are words filed in the database; no cut-off is given here.
How the values were obtained:
[1] = test system: Quadruplex DNA [UNDEFINED MUTATION]; test: Binding affinity to telomeric Htg24 G-quadruplex DNA G17T mutant (unknown origin) assessed as negative fluorescence signal at 5 uM under pH condition 7.4 by fluorescence titration analysis; assay type: nucleic-acid assay; conditions: Homo sapiens
Summary of the method: (§1)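 Ligand 5 μM mixed with wild-type or point-mutant Htg24 in Tris-HCl buffer with 60 mM KCl; signal change calculated as (F mutant − F wild type)/F wild type.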

[2] = test system: Quadruplex DNA [UNDEFINED MUTATION]; test: Binding affinity to telomeric Htg24 G-quadruplex DNA G21C mutant (unknown origin) assessed as strong fluorescence signal at 5 uM under pH condition 7.4 by fluorescence titration analysis; assay type: nucleic-acid assay; conditions: Homo sapiens; summary of the method: as §1
[3] = test system: Quadruplex DNA [UNDEFINED MUTATION]; test: Binding affinity to telomeric Htg24 G-quadruplex DNA G21A mutant (unknown origin) assessed as strong fluorescence signal at 5 uM under pH condition 7.4 by fluorescence titration analysis; assay type: nucleic-acid assay; conditions: Homo sapiens; summary of the method: as §1
Quadruplex DNA [4] = test: Binding affinity to telomeric Htg22 G-quadruplex DNA (unknown origin) assessed as fold increase in fluorescence signal at 5 uM under pH condition 7.4 by fluorescence method; assay type: nucleic-acid assay
Summary of the method: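 Ligand 5 μM with each nucleic acid at 15 μM in 10 mM Tris-HCl pH 7.4, 60 mM KCl; emission enhancement expressed as F/F0 against ligand without DNA.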

16HBE14o- = test: Cytotoxicity against human 16HBE14o- cells assessed as cell viability incubated for 48 hrs by MTT assay; assay type: cell-based; conditions: 36 h, in the assay text read “36 hrs” for “48 hrs”
Summary of the method: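 Cells were plated and grown 48 h at 37 °C, 5% CO2, in DMEM with 10% FBS. They were then given graded ligand concentrations for 36 h and treated with MTT (5 mg/ml) for 4 h in the dark. Formazan was dissolved in DMSO and absorbance read at 577 nm. IC50 was taken from a sigmoidal dose–response fit; three independent experiments.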

HeLa [5] = test: Effect on telomere length in human HeLa cells assessed as reduction of telomere length incubated for 18 days by qRT-PCR analysis; assay type: functional, cell-based; conditions: dose 0.5-4 µM, time 18.0 day
Summary of the method: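 HeLa cells were treated with graded compound concentrations (0–4 μM) for 18 days. Genomic DNA was isolated by proteinase K digestion and phenol/chloroform extraction. Relative telomere length was measured by qPCR against hRPLPO using the ΔΔCt method; three independent experiments.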

Quadruplex DNA [6] = test: Binding affinity to telomeric Htg24 G-quadruplex DNA (unknown origin) assessed as emission wavelength at 480 to 483 nm at pH 7.4 by spectrophotometric method; assay type: nucleic-acid assay
[7] = test system: Quadruplex DNA [UNDEFINED MUTATION]; test: Effect on confirmation of telomeric Htg24 G-quadruplex DNA G22T mutant (unknown origin) assessed as hybrid topology at 5 uM at pH 7.4 by circular dichroism analysis; assay type: nucleic-acid assay; conditions: Homo sapiens
Summary of the method: (§2)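 CD spectra recorded on G4-DNA and ligand, each at 5 μM, in 10 mM Tris-HCl, pH 7.4, with 60 mM KCl. Scan range 220–340 nm in a 1 mm quartz cuvette, 1 nm bandwidth and step, 0.5 s/point. Each spectrum is the average of three scans.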

HeLa [8] = test: Downregulation of hTERT mRNA expression in human HeLa cells at 5 to 20 uM by qRT-PCR analysis; assay type: functional, cell-based; conditions: dose 5-20 µM
Summary of the method: (§3)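 HeLa cells were treated with graded compound concentrations, then incubated 36 h. RNA was extracted with Trizol/chloroform, reverse transcribed and quantified by qRT-PCR. GAPDH served as internal control, with relative expression by the ΔΔCt method; three independent experiments, mean ± SD.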

PC-3 = test: Antiproliferative activity against human PC-3 cells assessed as reduction in cell viability […] by MTT assay; assay type: functional, cell-based
HeLa [9] = test: Antiproliferative activity against human HeLa cells assessed as reduction in cell viability […] by MTT assay; assay type: functional, cell-based
[10] = test system: Quadruplex DNA [UNDEFINED MUTATION]; test: Binding affinity to telomeric Htg24 G-quadruplex DNA G15T mutant (unknown origin) assessed as fluorescence signal at 5 uM under pH condition 7.4 by fluorescence titration analysis; assay type: nucleic-acid assay; conditions: Homo sapiens
[11] = test system: Quadruplex DNA [UNDEFINED MUTATION]; test: Binding affinity to telomeric Htg24 G-quadruplex DNA G3T mutant (unknown origin) assessed as negative fluorescence signal at 5 uM under pH condition 7.4 by fluorescence titration analysis; assay type: nucleic-acid assay; conditions: Homo sapiens
Summary of the method: (§4)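 Ligand held at 5 μM and mixed with each Htg24 point mutant in Tris-HCl buffer containing 60 mM KCl, pH 7.4. Fluorescence was read, and the signal change was computed as (F mutant − F wild type)/F wild type.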

HeLa [12] = test: Downregulation of hTERC mRNA expression in human HeLa cells at 5 to 20 uM by qRT-PCR analysis; assay type: functional, cell-based; conditions: dose 5-20 µM; summary of the method: as §3
DNA = test: Binding affinity to ds26 DNA (unknown origin) assessed as dissociation constant by isothermal titration calorimetric analysis; assay type: nucleic-acid assay
Summary of the method: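 ITC at 25 °C: DNA preannealed at 95 °C for 5 min, cooled and held at 4 °C overnight, in 25 mM KH2PO4, 60 mM KCl, pH 7.4, 0.5% DMSO. DNA 10 μM in cell, ligand 500 μM in syringe; 19 injections of 4 s, 150 s apart, 750 rpm stirring; blank heat subtracted before model fitting.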

[13] = Drug uptake in nucleolus of human U87 cells assessed as change in fluorescence signal at 5 uM for 30 mins co-stained with DAPI for 10 mins followed by treating with RNase and measured after 30 mins by confocal laser fluorescence microscopic analysis; assay type: ADME, subcellular; conditions: u-87mg atcc, 1.167 h, time 70 min
MCF7 = test: Antiproliferative activity against human MCF7 cells assessed as reduction in cell viability […] by MTT assay; assay type: functional, cell-based
U-87 MG = test: Antiproliferative activity against human U87 cells assessed as reduction in cell viability […] by MTT assay; assay type: functional, cell-based, U-87MG ATCC
HeLa [14] = test: Induction of cellular senescence in human HeLa cells assessed as positive SA-beta-Gal cells at 0.5 to 4 uM incubated for 18 days by inverted fluorescence microscopic analysis; assay type: functional, cell-based; conditions: dose 0.5-4 µM, time 18.0 day
Summary of the method: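 HeLa cells were exposed to compound for 18 days, with drug-containing medium replaced every three days. Cells were then fixed 15 min at room temperature and stained for β-galactosidase at 37 °C overnight. Stained cells were examined under an inverted microscope.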

[15] = test system: Quadruplex DNA [UNDEFINED MUTATION]; test: Binding affinity to telomeric Htg24 G-quadruplex DNA G11A mutant (unknown origin) assessed as fluorescence signal at 5 uM under pH condition 7.4 by fluorescence titration analysis; assay type: nucleic-acid assay; conditions: Homo sapiens
Quadruplex DNA [16] = test: Binding affinity to G4 quadruplex DNA in human U87 cells assessed as decrease in fluorescence intensity at 5 uM in presence of 5 to 20 uM BRACO19 by DAPI staining based confocal laser microscopic analysis; assay type: cell-based
Summary of the method: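 Live U87 cells stained with ligand (5 μM) plus DAPI, with BRACO19 added at 0, 5, 10, 15 or 20 μM. Confocal imaging with excitation at 488 or 571 nm for the ligand and 402 nm for DAPI; nuclear spot fluorescence intensity scored.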

[17] = test system: Quadruplex DNA [UNDEFINED MUTATION]; test: Effect on confirmation of telomeric Htg24 G-quadruplex DNA T6G mutant (unknown origin) assessed as hybrid topology at 5 uM at pH 7.4 by circular dichroism analysis; assay type: nucleic-acid assay; conditions: Homo sapiens; summary of the method: as §2
[18] = test system: Quadruplex DNA [UNDEFINED MUTATION]; test: Binding affinity to telomeric Htg24 G-quadruplex DNA T6G mutant (unknown origin) assessed as negative fluorescence signal at 5 uM under pH condition 7.4 by fluorescence titration analysis; assay type: nucleic-acid assay; conditions: Homo sapiens; summary of the method: as §4
[19] = test system: Quadruplex DNA [UNDEFINED MUTATION]; test: Effect on confirmation of telomeric Htg24 G-quadruplex DNA A20G mutant (unknown origin) assessed as hybrid topology at 5 uM at pH 7.4 by circular dichroism analysis; assay type: nucleic-acid assay; conditions: Homo sapiens; summary of the method: as §2

Activity [1]: Active | Activity [2]: Active | Activity [3]: Active | fold change (FC) (Quadruplex DNA [4]): 120 | Activity (Quadruplex DNA [6]): 642 nm | Activity [7]: Active | IC50 (PC-3): 12.8 µM | IC50 (HeLa [9]): 16.3 µM | Activity [10]: inactive | Activity [11]: Active | Kd (DNA): 2.97 µM | Drug uptake [13]: Not Active | IC50 (MCF7): 14.5 µM | IC50 (U-87 MG): 15.2 µM | Activity [15]: inactive | Activity [17]: Active | Activity [18]: Active | Activity [19]: Active
SMILES: CN(C)c1ccc(/C=C/c2cc(/C=C3\Sc4ccccc4N3CCCN3CCOCC3)c3ccccc3[n+]2C)cc1.[I-]
IC50 (16HBE14o-): 52.3 µM | Activity (HeLa [5]): Dose-Dependent Effect | Activity (HeLa [8]): Active | Activity (HeLa [12]): Active | Activity (HeLa [14]): Active | Activity (Quadruplex DNA [16]): Active

— ChEMBL document CHEMBL4834396, “Molecular Recognition and Imaging of Human Telomeric G-Quadruplex DNA in Live Cells: A Systematic Advancement of Thiazole Orange Scaffold To Enhance Binding Specificity and Inhibition of Gene Expression” (J Med Chem, 2021)
